Results as given in ChEMBL document CHEMBL1687912, “Sugar-based enantiomeric and conformationally constrained pyrrolo[2,1-c][1,4]-benzodiazepines as potential GABAA ligands” (J Med Chem, 2011).

Species: Rattus norvegicus
Assay: Displacement of [3H]flunitrazepam from GABAA receptor in rat cortical membrane assessed as [3H]flunitrazepam binding at 100 uM after 90 mins by scintillation counting
Assay type: cell membranes
Summary of the method: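 Rat frontal cortex membranes (sucrose homogenate, ultracentrifuged pellets in 50 mM Tris-HCl pH 7.4), 0.3 mg protein per tube, incubated 90 min at 4 °C with 1 nM [3H]flunitrazepam ± 100 μM test compound (final; benzyl-sugar analogues from ethanol stock). Nonspecific binding with 100 μM flumazenil. Rapid GF/B filtration, ice-cold buffer washes, scintillation counting; expressed as % specific binding; three independent experiments in triplicate.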

Compound	Activity [%]
O=C1Nc2ccc([N+](=O)[O-])cc2C(=O)N2C[C@]3(C[C@H]12)O[C@H](COCc1ccccc1)[C@@H](OCc1ccccc1)[C@@H]3OCc1ccccc1	101
O=C1Nc2ccccc2C(=O)N2C[C@]3(C[C@H]12)O[C@H](COCc1ccccc1)[C@@H](OCc1ccccc1)[C@@H]3OCc1ccccc1	112
CN1C(=O)[C@H]2C[C@@]3(CN2C(=O)c2ccccc21)O[C@H](COCc1ccccc1)[C@@H](OCc1ccccc1)[C@@H]3OCc1ccccc1	96.4
CN1C(=O)[C@H]2C[C@@]3(CN2C(=O)c2cc(Cl)ccc21)O[C@H](COCc1ccccc1)[C@@H](OCc1ccccc1)[C@@H]3OCc1ccccc1	92.9
CN1C(=O)[C@@H]2C[C@]3(CN2C(=O)c2cc(Cl)ccc21)O[C@@H](COCc1ccccc1)[C@H](OCc1ccccc1)[C@H]3OCc1ccccc1	82.3
O=C1Nc2ccccc2C(=O)N2C[C@@]3(C[C@@H]12)O[C@@H](COCc1ccccc1)[C@H](OCc1ccccc1)[C@H]3OCc1ccccc1	96.3
CN1C(=O)[C@@H]2C[C@]3(CN2C(=O)c2ccccc21)O[C@@H](COCc1ccccc1)[C@H](OCc1ccccc1)[C@H]3OCc1ccccc1	106
CN1C(=O)[C@@H]2C[C@]3(CN2C(=O)c2cc(Br)ccc21)O[C@@H](COCc1ccccc1)[C@H](OCc1ccccc1)[C@H]3OCc1ccccc1	93.2
CN1C(=O)[C@@H]2CCCN2C(=O)c2cc([N+](=O)[O-])ccc21	63.4
O=C1Nc2ccccc2C(=O)N2CCC[C@H]12	97
CN1C(=O)[C@H]2C[C@@]3(CN2C(=O)c2cc(Br)ccc21)O[C@H](COCc1ccccc1)[C@@H](OCc1ccccc1)[C@@H]3OCc1ccccc1	111
CN1C(=O)[C@H]2C[C@@]3(CN2C(=O)c2cc([N+](=O)[O-])ccc21)O[C@H](COCc1ccccc1)[C@@H](OCc1ccccc1)[C@@H]3OCc1ccccc1	74.9
CN1C(=O)[C@H]2CCCN2C(=O)c2cc([N+](=O)[O-])ccc21	80.2
O=C1Nc2ccc([N+](=O)[O-])cc2C(=O)N2C[C@@]3(C[C@@H]12)O[C@@H](COCc1ccccc1)[C@H](OCc1ccccc1)[C@H]3OCc1ccccc1	69.6
CN1C(=O)[C@@H]2C[C@]3(CN2C(=O)c2cc([N+](=O)[O-])ccc21)O[C@@H](COCc1ccccc1)[C@H](OCc1ccccc1)[C@H]3OCc1ccccc1	82.8

Further lines, results first:

Activity [%]	Compound
93	CN1C(=O)[C@H]2C[C@@]3(CN2C(=O)c2ccccc21)O[C@H](CO)[C@@H](O)[C@@H]3O
73.9	Nc1ccc2c(c1)C(=O)N1C[C@@]3(C[C@H]1C(=O)N2)O[C@@H](CO)[C@H](O)[C@H]3O
70.6	CN1C(=O)[C@H]2C[C@@]3(CN2C(=O)c2cc(N)ccc21)O[C@H](CO)[C@@H](O)[C@@H]3O
80.2	Nc1ccc2c(c1)C(=O)N1C[C@]3(C[C@@H]1C(=O)N2)O[C@H](CO)[C@@H](O)[C@@H]3O
73.7	CN1C(=O)[C@H]2C[C@@]3(CN2C(=O)c2cc(Cl)ccc21)O[C@H](CO)[C@@H](O)[C@@H]3O
110	O=C1Nc2ccccc2C(=O)N2C[C@@]3(C[C@@H]12)O[C@@H](CO)[C@H](O)[C@H]3O
112	CN1C(=O)[C@@H]2C[C@]3(CN2C(=O)c2ccccc21)O[C@@H](CO)[C@H](O)[C@H]3O
77	CN1C(=O)[C@@H]2C[C@]3(CN2C(=O)c2cc(Cl)ccc21)O[C@@H](CO)[C@H](O)[C@H]3O
78.2	O=C1Nc2ccccc2C(=O)N2C[C@]3(C[C@H]12)O[C@H](CO)[C@@H](O)[C@@H]3O
82.2	CN1C(=O)[C@@H]2C[C@]3(CN2C(=O)c2cc(Br)ccc21)O[C@@H](CO)[C@H](O)[C@H]3O
83.5	CN1C(=O)[C@@H]2C[C@]3(CN2C(=O)c2cc(N)ccc21)O[C@@H](CO)[C@H](O)[C@H]3O
95.5	O=C1Nc2ccccc2C(=O)N2CCC[C@@H]12
84.2	CN1C(=O)[C@H]2C[C@@]3(CN2C(=O)c2cc(Br)ccc21)O[C@H](CO)[C@@H](O)[C@@H]3O
